The results in this text go back to ChEMBL document CHEMBL2434944, “Novel acetamidothiazole derivatives: synthesis and in vitro anticancer evaluation” (Eur J Med Chem, 2013).

One assay deals with SF-539. Nature of the assay: Growth inhibition of human SF539 cells assessed as cell growth at 10^-5 M after 48 hrs by sulforhodamine B assay relative to control. The assay is classed as functional. As to conditions: SF-539, 48 h, read-out: Activity. In a few lines:
(§1)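 NCI-60 single-dose screen at 10^-5 M. Cells grown in RPMI 1640 with 5% FBS and 2 mM L-glutamine, plated at 5,000–40,000 cells/well according to doubling time, and preincubated 24 h at 37°C, 5% CO2. Compound dissolved in DMSO and added. Exposure 48 h. Adherent cells fixed with cold TCA (10% final), suspension cells with 16% final TCA. Read-out is 0.4% SRB staining, dye solubilised in 10 mM Tris, absorbance at 515 nm. Percent growth is calculated against the time-zero plate and untreated control.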
On the technique in general: The SRB assay estimates cell density from bound dye.

For another assay, the system named is A498. Nature of the assay: Growth inhibition of human A498 cells assessed as cell growth at 10^-5 M after 48 hrs by sulforhodamine B assay relative to control. The conditions noted are these: A498, 48 h, read-out: Activity. It is filed as functional. In a few lines: as §1
Assay [1] can be described thus: Growth inhibition of human NCI-ADR-RES cells assessed as cell growth at 10^-5 M after 48 hrs by sulforhodamine B assay relative to control. As to conditions: read-out: Activity. The assay is classed as functional. The method in brief:
as §1

Assay [2] deals with Epidermal growth factor receptor (Homo sapiens, UniProt P00533). As to the kind of experiment: Inhibition of human EGFR.
The subject of a further assay is RXF 393. As to the kind of experiment: Growth inhibition of human RXF393 cells assessed as cell growth at 10^-5 M after 48 hrs by sulforhodamine B assay relative to control. It is filed as functional. The conditions noted are these: RXF 393, 48 h, read-out: Activity. The method in brief:
as §1

The test system of the next assay is SK-MEL-5. As to the kind of experiment: Growth inhibition of human SK-MEL-5 cells assessed as cell growth at 10^-5 M after 48 hrs by sulforhodamine B assay relative to control. It is filed as functional. As to conditions: SK-MEL-5, 48 h, read-out: Activity. In a few lines: as §1
The test system of a further assay is OVCAR-4. As to the kind of experiment: Growth inhibition of human OVCAR4 cells assessed as cell growth at 10^-5 M after 48 hrs by sulforhodamine B assay relative to control. It is filed as functional. As to conditions: OVCAR-4, 48 h, read-out: Activity. The method in brief:
as §1

In a further assay the target is T1, Cathepsin K (Homo sapiens, UniProt P43235).
T1 sequence (P43235 whole entry): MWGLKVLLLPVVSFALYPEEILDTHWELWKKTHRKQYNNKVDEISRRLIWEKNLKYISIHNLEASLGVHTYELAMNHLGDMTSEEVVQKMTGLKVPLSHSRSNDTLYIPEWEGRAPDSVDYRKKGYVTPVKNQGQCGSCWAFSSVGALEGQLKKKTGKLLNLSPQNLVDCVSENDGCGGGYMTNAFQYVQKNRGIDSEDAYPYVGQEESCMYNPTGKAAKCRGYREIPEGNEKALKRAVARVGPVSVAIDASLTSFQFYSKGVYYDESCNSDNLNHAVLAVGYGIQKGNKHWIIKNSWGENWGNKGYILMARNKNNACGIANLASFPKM
As to the kind of experiment: Inhibition of human cathepsin K.

The test system of the next assay is HT-29. As to the kind of experiment: Growth inhibition of human HT-29 cells assessed as cell growth at 10^-5 M after 48 hrs by sulforhodamine B assay relative to control. The assay is classed as functional. The conditions noted are these: HT-29, 48 h, read-out: Activity. The method in brief:
as §1

Another assay relates to OVCAR-8. Nature of the assay: Growth inhibition of human OVCAR8 cells assessed as cell growth at 10^-5 M after 48 hrs by sulforhodamine B assay relative to control. The assay is classed as functional. As to conditions: OVCAR-8, 48 h, read-out: Activity. The method in brief: as §1
The next assay deals with IGROV-1. Nature of the assay: Growth inhibition of human IGROV1 cells assessed as cell growth at 10^-5 M after 48 hrs by sulforhodamine B assay relative to control. As to conditions: IGROV-1, 48 h, read-out: Activity. The assay is classed as functional. In a few lines:
as §1

The test system of the next assay is 786-0. Nature of the assay: Growth inhibition of human 786-0 cells assessed as cell growth at 10^-5 M after 48 hrs by sulforhodamine B assay relative to control. It is filed as functional. As to conditions: 786-0, 48 h, read-out: Activity. The method in brief: as §1
Assay [3] can be described thus: Growth inhibition of human HCC2998 cells assessed as cell growth at 10^-5 M after 48 hrs by sulforhodamine B assay relative to control. It is filed as functional. As to conditions: HCC 2998, 48 h, read-out: Activity. The method in brief: as §1
The test system of another assay is MDA-MB-468. Nature of the assay: Growth inhibition of human MDA-MB-468 cells assessed as cell growth at 10^-5 M after 48 hrs by sulforhodamine B assay relative to control. It is filed as functional. The conditions noted are these: MDA-MB-468, 48 h, read-out: Activity. The method in brief: as §1
A further assay deals with HOP-92. As to the kind of experiment: Growth inhibition of human HOP92 cells assessed as cell growth at 10^-5 M after 48 hrs by sulforhodamine B assay relative to control. The assay is classed as functional. As to conditions: HOP-92, 48 h, read-out: Activity. The method in brief:
as §1

For another assay, the system named is OVCAR-5. Nature of the assay: Growth inhibition of human OVCAR5 cells assessed as cell growth at 10^-5 M after 48 hrs by sulforhodamine B assay relative to control. It is filed as functional. As to conditions: OVCAR-5, 48 h, read-out: Activity. In a few lines:
as §1

For a further assay, the system named is RPMI-8226. As to the kind of experiment: Growth inhibition of human RPMI8226 cells assessed as cell growth at 10^-5 M after 48 hrs by sulforhodamine B assay relative to control. It is filed as functional. As to conditions: RPMI-8226, 48 h, read-out: Activity. The method in brief: as §1
For the next assay, the system named is KM12. As to the kind of experiment: Growth inhibition of human KM12 cells assessed as cell growth at 10^-5 M after 48 hrs by sulforhodamine B assay relative to control. The assay is classed as functional. The conditions noted are these: KM12, 48 h, read-out: Activity. The method in brief: as §1
The test system of a further assay is HL-60(TB). Nature of the assay: Growth inhibition of human HL-60(TB) cells assessed as cell growth at 10^-5 M after 48 hrs by sulforhodamine B assay relative to control. It is filed as functional. The conditions noted are these: HL-60, 48 h, read-out: Activity. The method in brief: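 NCI-60 one-dose screen at 10^-5 M. Cells were grown in RPMI 1640 with 5% FBS and 2 mM L-glutamine and plated at 5,000–40,000 cells/well. They were preincubated 24 h at 37°C under 5% CO2, then exposed for 48 h. Suspension cells were fixed with 80% TCA (16% final) and stained with 0.4% SRB, read at 515 nm. Percent growth is versus untreated control, corrected for time-zero.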

For another assay, the system named is K562. Nature of the assay: Growth inhibition of human K562 cells assessed as cell growth at 10^-5 M after 48 hrs by sulforhodamine B assay relative to control. It is filed as functional. The conditions noted are these: K562, 48 h, read-out: Activity. In a few lines:
as §1

Another assay has as its system NCI-H322M. As to the kind of experiment: Growth inhibition of human NCI-H322M cells assessed as cell growth at 10^-5 M after 48 hrs by sulforhodamine B assay relative to control. The assay is classed as functional. As to conditions: read-out: Activity. In a few lines:
as §1

The next assay relates to PC-3. Nature of the assay: Growth inhibition of human PC3 cells assessed as cell growth at 10^-5 M after 48 hrs by sulforhodamine B assay relative to control. The conditions noted are these: PC-3, 48 h, read-out: Activity. It is filed as functional. In a few lines:
as §1

In the next assay the test system is UACC-257. As to the kind of experiment: Growth inhibition of human UACC257 cells assessed as cell growth at 10^-5 M after 48 hrs by sulforhodamine B assay relative to control. The assay is classed as functional. As to conditions: UACC-257, 48 h, read-out: Activity. In a few lines: (§2)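 NCI-60 single-dose screen, 10^-5 M final. Cells grown in RPMI 1640 with 5% FBS and 2 mM L-glutamine, seeded at 5,000–40,000 cells/well by doubling time. Preincubated 24 h at 37°C, 5% CO2. Compound in DMSO, diluted in medium with gentamicin, then 48 h exposure. Fixed with cold TCA, SRB stained, A515 read. Percent growth vs untreated control, time-zero plate corrected.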

A further assay relates to SW-620. As to the kind of experiment: Growth inhibition of human SW620 cells assessed as cell growth at 10^-5 M after 48 hrs by sulforhodamine B assay relative to control. The assay is classed as functional. As to conditions: SW-620, 48 h, read-out: Activity. In a few lines:
as §2

Usually Ki stands for the equilibrium dissociation constant of an inhibitor or competing ligand from its target.

Chain of Epidermal growth factor receptor (P00533 whole entry): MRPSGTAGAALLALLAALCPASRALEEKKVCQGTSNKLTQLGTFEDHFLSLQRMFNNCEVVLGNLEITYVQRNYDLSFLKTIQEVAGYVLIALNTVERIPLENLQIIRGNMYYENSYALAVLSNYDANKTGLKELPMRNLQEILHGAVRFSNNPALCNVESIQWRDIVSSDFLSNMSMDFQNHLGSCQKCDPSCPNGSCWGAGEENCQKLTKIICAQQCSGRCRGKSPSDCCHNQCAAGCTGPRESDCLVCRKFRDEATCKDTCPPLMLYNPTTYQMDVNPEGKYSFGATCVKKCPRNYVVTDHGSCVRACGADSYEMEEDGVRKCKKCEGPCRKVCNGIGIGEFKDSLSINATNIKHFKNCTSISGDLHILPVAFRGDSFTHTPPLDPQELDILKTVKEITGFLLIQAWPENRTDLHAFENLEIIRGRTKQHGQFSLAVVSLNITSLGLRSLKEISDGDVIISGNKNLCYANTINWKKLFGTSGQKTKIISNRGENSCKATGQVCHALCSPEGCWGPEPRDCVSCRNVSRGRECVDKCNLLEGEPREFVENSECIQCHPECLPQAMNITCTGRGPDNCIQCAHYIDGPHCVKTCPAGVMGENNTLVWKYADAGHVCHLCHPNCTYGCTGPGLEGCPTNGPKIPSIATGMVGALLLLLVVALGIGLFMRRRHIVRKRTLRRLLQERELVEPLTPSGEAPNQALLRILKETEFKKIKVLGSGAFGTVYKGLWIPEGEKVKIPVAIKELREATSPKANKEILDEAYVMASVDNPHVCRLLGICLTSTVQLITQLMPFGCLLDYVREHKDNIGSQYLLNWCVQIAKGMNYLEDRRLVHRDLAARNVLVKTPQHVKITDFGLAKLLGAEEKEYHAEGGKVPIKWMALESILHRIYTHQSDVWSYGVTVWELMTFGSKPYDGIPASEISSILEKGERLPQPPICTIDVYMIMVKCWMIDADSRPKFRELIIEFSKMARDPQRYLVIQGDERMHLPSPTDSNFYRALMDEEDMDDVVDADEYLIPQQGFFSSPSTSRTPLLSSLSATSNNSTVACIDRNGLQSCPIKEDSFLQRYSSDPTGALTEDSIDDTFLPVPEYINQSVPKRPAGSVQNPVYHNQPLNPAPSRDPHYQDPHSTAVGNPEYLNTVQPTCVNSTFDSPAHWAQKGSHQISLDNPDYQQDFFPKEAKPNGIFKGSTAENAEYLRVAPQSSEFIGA

Turning to `CN1CCN(C(=O)Cn2c(-c3ccccc3)csc2=N)CC1`, the growth at 10 µM in the assay on SF-539 came out at 98.7%; in the assay on A498 it was 92.6%; in assay [1], 92.6%; in the assay with RXF 393 it was 97.3%; with SK-MEL-5, 88.2%; in the assay with OVCAR-4, 88.4%. For the same molecule, the growth at 10 µM with HT-29 amounted to 83.8%; in the assay with OVCAR-8, 92.9%; in the assay with IGROV-1 it was 93.2%; in the assay on 786-0 it was 101%; in [3] it was 101%; in the assay with MDA-MB-468, 97.6%. Also, the growth at 10 µM was 73.8% with HOP-92; 110% in the assay on OVCAR-5; 92.5% in the assay with RPMI-8226; 102% with KM12; 100% with HL-60(TB); 98.2% in the assay with K562. The growth at 10 µM in the assay on NCI-H322M was 90.2%; in the assay on PC-3 it was 82.1%; with UACC-257 it was 106%; in the assay with SW-620, 96.1%. Besides, the Ki in assay [2] came out at 41.6 µM; on Cathepsin K it was 6.22 µM.

Regarding `CC(=O)N1CCN(C(=O)Cn2c(-c3ccc(Cl)cc3)csc2=N)CC1`, the growth at 10 µM in the assay on SF-539 turned out to be 90.2%; in the assay with A498, 67.7%; in [1], 95.5%; in the assay with RXF 393 it was 100%; with SK-MEL-5, 86.4%; with OVCAR-4, 77.2%. The growth at 10 µM with HT-29 stood at 85.8%; with OVCAR-8 it was 91.2%; in the assay with IGROV-1, 100%; in the assay with 786-0, 94.4%; in assay [3], 98.9%; in the assay with MDA-MB-468, 82.9%. For the same molecule, the growth at 10 µM in the assay on HOP-92 turned out to be 82%; in the assay with OVCAR-5, 101%; with RPMI-8226, 73.3%; in the assay with KM12, 95.2%; in the assay with HL-60(TB), 98%; in the assay with K562 it was 72%. In addition, the growth at 10 µM with NCI-H322M was 90.4%; with PC-3, 81.6%; with UACC-257, 91%; in the assay with SW-620, 106%. Moreover, the figures for the Ki (in [2]; at Cathepsin K) were 8.58 µM and 24.2 µM, respectively.
